The source of these data is article PMC7931646 (The Journal of Experimental Medicine, 2021).

For one data set, the system named is plasma Aβ42. To be noted: human, 250 mg, SAD study; ref Yu et al., 2014; cited from earlier work.
In another data set the target is CYP450 3A4 (Homo sapiens, UniProt P08684). Description: CYP450 inhibition, recombinant isoform. It counts as in vitro ADME. In a few lines:
(§1)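 Recombinant human CYP450 isoforms were incubated with isoform-specific probe substrates; for CYP3A4 these were midazolam and testosterone. Inhibition was quantified by LC-MS/MS analysis of probe-substrate turnover.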

Data set [1] is described as follows: GLP 28-d IND-enabling safety/toxicology study of compound 1 in NHPs. Format: in vivo, NHP. The conditions noted are these: data not shown.
The next data set deals with T1, CYP450 1A2 (Homo sapiens, UniProt P05177).
T1 sequence (P05177 1-516): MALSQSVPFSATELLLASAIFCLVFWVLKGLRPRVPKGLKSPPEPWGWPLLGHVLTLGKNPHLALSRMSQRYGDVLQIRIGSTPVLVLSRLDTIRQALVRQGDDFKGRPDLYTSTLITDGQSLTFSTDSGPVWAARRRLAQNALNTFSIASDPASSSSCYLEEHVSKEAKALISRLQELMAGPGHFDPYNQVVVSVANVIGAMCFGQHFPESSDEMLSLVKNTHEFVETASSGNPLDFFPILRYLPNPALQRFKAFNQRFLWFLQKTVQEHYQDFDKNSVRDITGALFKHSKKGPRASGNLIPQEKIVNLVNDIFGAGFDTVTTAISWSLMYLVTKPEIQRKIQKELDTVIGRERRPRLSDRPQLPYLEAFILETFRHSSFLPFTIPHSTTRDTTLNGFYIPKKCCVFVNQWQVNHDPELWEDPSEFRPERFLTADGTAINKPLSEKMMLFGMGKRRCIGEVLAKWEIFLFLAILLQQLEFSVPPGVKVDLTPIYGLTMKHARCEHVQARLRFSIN
Briefly: CYP450 inhibition, recombinant isoform. It counts as in vitro ADME. An outline of the steps:
as §1

The target of a further data set is CYP450 2C19 (Homo sapiens, UniProt P33261). Description: CYP450 inhibition, recombinant isoform. It counts as in vitro ADME. An outline of the steps: as §1
CYP450 2C19, sequence (P33261 whole entry, canonical isoform): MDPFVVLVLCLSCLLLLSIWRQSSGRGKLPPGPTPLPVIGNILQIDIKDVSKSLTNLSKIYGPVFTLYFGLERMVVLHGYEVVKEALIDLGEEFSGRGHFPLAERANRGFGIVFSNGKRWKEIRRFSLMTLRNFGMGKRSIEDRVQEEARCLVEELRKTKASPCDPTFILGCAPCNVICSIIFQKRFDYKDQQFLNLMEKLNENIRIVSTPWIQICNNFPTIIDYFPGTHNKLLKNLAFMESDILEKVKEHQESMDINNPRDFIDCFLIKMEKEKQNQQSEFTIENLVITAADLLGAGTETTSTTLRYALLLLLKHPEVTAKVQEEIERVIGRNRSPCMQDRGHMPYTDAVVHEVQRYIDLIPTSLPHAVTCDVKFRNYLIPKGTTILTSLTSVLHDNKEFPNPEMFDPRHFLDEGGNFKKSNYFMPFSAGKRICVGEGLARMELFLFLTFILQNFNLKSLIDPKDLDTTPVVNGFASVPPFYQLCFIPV
Data set [2] has as its system S. typhimurium strains TA1535, TA1537, TA98, TA100 and E. coli strain WP2 (uvrA). Briefly: GLP Salmonella–Escherichia coli/microsome plate incorporation. It counts as cell-based, Salmonella typhimurium. The conditions noted are these: S. typhimurium TA98 and TA100, only with Aroclor-induced rat liver S9; data not shown. An outline of the steps:
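GLP plate-incorporation mutagenicity test using S. typhimurium TA1535, TA1537, TA98 and TA100 and E. coli WP2 (uvrA). Each strain was run with and without a metabolic activation mix of Aroclor 1254–induced rat liver microsomes (S9). Read-out is revertant bacterial growth.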

A short description of data set [3]: Kinetic aqueous solubility, PBS pH 7.4. It counts as physicochemical. To be noted: PBS buffer, pH 7.4, aqueous buffer, kinetic from dmso stock. In a few lines: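 Kinetic solubility in PBS at pH 7.4, read by UV/Vis absorbance and reported in micromolar.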
The nature of data set [4]: Kinetic solubility in simulated intestinal fluids. It counts as physicochemical. The conditions noted are these: for FaSSIF dissolved compound concentration: FaSSIF pH 6.5, UV/Vis absorbance; for FeSSIF dissolved compound concentration: FeSSIF pH 5.8, UV/Vis absorbance. An outline of the steps:
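Dissolved test compound concentration in FaSSIF or FeSSIF simulated intestinal fluids, determined by UV/Vis absorbance.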

The nature of data set [5]: GLP 28-d IND-enabling safety/toxicology study of compound 1 in rats. It counts as in vivo, rat. The conditions noted are these: data not shown.
The nature of data set [6]: Liver microsomal stability, human. Format: in vitro ADME. To be noted: liver microsomes. An outline of the steps: (§2)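 Test compound at 1 µM was incubated for 30 min with liver microsomes at 1 mg/ml (human, rat or mouse). Result is percent of parent compound remaining.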
For orientation: Liver microsomes are a subcellular fraction often used to study metabolism.

A short description of data set [7]: Liver microsomal stability, mouse. The conditions noted are these: liver microsomes. It counts as in vitro ADME. In a few lines: as §2
The subject of data set [8] is S. typhimurium bacterial strains TA98, TA100, TA1535, TA1537. Briefly: Non-GLP screening. It counts as cell-based, Salmonella typhimurium. To be noted: 5–100 µM, with and without Aroclor-induced rat liver S9. In a few lines: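 Non-GLP mini-Ames screen using S. typhimurium TA98, TA100, TA1535 and TA1537, with and without Aroclor-induced rat liver S9. Test article was applied at 5–100 µM. Read-out was bacterial growth from reversion of the histidine mutation.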

Another data set deals with hERG channel (Homo sapiens, UniProt Q12809). Description: Patch-Xpress patch-clamp hERG assay in HEK-293 cells. It counts as cell-based. For orientation: In patch-clamp work, channel activity is measured electrically.
hERG channel, sequence (Q12809 whole entry): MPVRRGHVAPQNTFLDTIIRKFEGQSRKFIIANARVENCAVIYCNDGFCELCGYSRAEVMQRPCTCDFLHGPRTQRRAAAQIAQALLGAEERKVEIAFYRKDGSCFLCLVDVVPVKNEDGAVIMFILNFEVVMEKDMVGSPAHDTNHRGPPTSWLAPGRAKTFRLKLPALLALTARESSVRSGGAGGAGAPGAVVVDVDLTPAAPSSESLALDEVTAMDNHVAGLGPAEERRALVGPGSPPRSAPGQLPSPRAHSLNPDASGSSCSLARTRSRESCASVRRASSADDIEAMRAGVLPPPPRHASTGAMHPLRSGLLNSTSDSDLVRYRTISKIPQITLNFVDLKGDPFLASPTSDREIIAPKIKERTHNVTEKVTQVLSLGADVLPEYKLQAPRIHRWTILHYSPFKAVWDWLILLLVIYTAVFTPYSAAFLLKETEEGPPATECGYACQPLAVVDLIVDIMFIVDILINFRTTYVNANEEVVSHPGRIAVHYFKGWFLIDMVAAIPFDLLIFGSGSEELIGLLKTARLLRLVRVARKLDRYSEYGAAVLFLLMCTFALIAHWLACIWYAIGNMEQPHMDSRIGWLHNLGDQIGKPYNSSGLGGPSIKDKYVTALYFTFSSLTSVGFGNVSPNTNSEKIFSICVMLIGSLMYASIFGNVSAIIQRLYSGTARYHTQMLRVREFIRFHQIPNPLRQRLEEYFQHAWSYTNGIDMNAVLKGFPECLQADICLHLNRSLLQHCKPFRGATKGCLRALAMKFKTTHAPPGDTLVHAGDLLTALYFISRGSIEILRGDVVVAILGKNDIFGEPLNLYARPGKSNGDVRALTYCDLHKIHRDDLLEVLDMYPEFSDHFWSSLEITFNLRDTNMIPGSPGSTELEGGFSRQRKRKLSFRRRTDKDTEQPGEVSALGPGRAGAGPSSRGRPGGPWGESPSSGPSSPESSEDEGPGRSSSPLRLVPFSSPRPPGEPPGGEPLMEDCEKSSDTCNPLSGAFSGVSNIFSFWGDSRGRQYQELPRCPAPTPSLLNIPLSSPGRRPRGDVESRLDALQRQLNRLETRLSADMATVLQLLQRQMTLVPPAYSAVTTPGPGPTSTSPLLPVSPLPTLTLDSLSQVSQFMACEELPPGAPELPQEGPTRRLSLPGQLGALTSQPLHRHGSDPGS
A short description of data set [9]: Plasma protein binding, equilibrium dialysis. It counts as in vitro ADME. To be noted: human. An outline of the steps:
(§3)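 Equilibrium dialysis of test compound in human, rat or mouse plasma against buffer across a semipermeable membrane. Compound concentrations in both compartments were measured by LC/MS, and percent bound was derived from them.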
In general terms: In equilibrium dialysis free small molecules cross a membrane that holds back macromolecules.

The target in another data set is CYP450 2D6 (Homo sapiens, UniProt P10635). Briefly: CYP450 inhibition, recombinant isoform. Format: in vitro ADME. In a few lines: as §1
CYP450 2D6, sequence (P10635 whole entry, canonical isoform): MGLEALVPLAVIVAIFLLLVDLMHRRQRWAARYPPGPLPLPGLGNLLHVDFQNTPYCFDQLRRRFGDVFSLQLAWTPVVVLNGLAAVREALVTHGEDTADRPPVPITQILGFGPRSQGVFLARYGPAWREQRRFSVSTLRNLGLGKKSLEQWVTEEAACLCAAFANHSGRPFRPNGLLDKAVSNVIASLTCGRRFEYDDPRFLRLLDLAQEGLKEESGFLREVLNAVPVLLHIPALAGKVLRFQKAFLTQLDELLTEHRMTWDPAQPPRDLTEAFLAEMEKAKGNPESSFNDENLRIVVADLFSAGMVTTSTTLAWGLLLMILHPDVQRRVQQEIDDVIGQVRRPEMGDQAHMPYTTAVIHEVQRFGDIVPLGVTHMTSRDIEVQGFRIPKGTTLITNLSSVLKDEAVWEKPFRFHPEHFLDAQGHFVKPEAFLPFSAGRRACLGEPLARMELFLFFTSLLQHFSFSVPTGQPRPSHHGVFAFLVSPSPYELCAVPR
A further data set in a line: MDR1-MDCK permeability. The conditions noted are these: dog. Format: in vitro ADME. In a few lines:
(§4)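 Transport across MDR1-MDCK cell monolayers. Apparent permeability was measured in the apical-to-basolateral direction (× 10−6 cm/s). Efflux ratio was calculated as Papp B-A / Papp A-B.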

Another data set relates to P-glycoprotein (MDR1). Briefly: MDR1-MDCK permeability. Format: in vitro ADME. To be noted: dog. An outline of the steps:
as §4

Data set [10] can be described thus: Plasma protein binding, equilibrium dialysis. It counts as in vitro ADME. To be noted: rat. An outline of the steps:
as §3

Another data set concerns the target CYP450 2C9 (Homo sapiens, UniProt P11712). Briefly: CYP450 inhibition, recombinant isoform. It counts as in vitro ADME.
Data set [11] can be described thus: Plasma protein binding, equilibrium dialysis. Format: in vitro ADME. To be noted: mouse. In a few lines:
as §3

Data set [12] can be described thus: Liver microsomal stability, rat. The conditions noted are these: liver microsomes. It counts as in vitro ADME. An outline of the steps: as §2
For a further data set, the system named is γ-secretase. The conditions noted are these: ref Green et al., 2009; cited from earlier work.
For data set [13] the following is noted: ref Green et al., 2009; cited from earlier work.
The next data set concerns CSF Aβ42 and Aβ40. To be noted: human, 200 mg, ref Soares et al., 2016, cited from earlier work.
Another data set has as its system CSF Aβ42. To be noted: human, ref Ahn et al., 2020, cited from earlier work; for CSF Aβ42 levels lowered: MAD study.
Where [14] appears, read: CYP450 IC50 3A4 (m), probe substrate midazolam.

Each structure is given as a SMILES string. Converted amounts (≈) assume the structure as drawn. Where two headings read alike, the source gives them in different places. Bounds are passed on as bounds.

CYP450 2C9, sequence (P11712 whole entry, canonical isoform): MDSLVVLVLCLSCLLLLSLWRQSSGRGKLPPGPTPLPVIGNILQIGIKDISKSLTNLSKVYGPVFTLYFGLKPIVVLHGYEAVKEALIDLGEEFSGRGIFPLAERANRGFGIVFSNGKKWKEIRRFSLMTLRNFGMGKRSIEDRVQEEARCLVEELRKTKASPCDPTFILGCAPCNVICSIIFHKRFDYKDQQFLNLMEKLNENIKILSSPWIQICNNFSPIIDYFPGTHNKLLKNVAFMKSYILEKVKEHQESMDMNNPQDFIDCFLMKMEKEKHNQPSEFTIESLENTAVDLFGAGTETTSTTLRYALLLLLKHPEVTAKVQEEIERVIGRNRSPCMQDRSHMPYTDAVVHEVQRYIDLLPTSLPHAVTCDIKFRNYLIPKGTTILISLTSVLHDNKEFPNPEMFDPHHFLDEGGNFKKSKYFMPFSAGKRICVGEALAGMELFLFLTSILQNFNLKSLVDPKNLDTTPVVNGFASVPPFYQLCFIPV
CYP450 3A4, sequence (P08684 whole entry, canonical isoform): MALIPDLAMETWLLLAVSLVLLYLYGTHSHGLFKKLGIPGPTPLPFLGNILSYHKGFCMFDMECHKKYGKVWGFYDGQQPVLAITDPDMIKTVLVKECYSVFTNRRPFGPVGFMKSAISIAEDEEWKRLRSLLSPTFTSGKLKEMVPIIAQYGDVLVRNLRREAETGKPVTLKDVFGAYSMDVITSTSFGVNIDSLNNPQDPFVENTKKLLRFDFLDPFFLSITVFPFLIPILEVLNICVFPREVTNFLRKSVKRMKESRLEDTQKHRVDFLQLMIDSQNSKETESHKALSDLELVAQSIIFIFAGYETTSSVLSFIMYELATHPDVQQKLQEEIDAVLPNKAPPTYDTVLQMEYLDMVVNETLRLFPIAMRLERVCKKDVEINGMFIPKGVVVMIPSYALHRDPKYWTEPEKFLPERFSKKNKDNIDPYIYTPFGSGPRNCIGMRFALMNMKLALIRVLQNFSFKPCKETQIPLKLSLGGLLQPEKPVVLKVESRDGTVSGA

For `COc1nc(/C=C/c2nc3n(n2)CCC[C@H]3c2ccccc2C(F)(F)F)ccc1-n1cnc(C)c1` [E2212], the “maximal lowering of plasma Aβ42 levels (AUC0–24 h)” value in the data set on plasma Aβ42 is recorded as 44.1%.

In the case of `COc1nc(-c2cc(C)c(N[C@@H](C)c3ccc(F)cc3)nn2)ccc1-n1cnc(C)c1` [Compound 1, (S)-N-(1-(4-fluorophenyl)ethyl)-6-(6-methoxy-5-(4-methyl-1H-imidazol-1-yl)pyridin-2-yl)-4-methylpyridazin-3-amine], the IC50 (as a rule, the concentration needed to halve the response being measured) at CYP450 3A4 was 8.9 µM; on CYP450 3A4 (setting [14]), 14 µM; at CYP450 1A2, 37 µM; at CYP450 2C19, 6.9 µM; on hERG channel it was 6.2 µM; at CYP450 2D6, 4.7 µM. Also, the IC50 at CYP450 2C9 worked out at 1.3 µM. Besides, in data set [1], the “finding in GLP 28-d IND-enabling study in NHPs” value was “evidence of corrected QT interval prolongation”. In data set [2], the Ames assay results is on record as “highly variable”. The kinetic solubility (in general, solubility judged after dilution from a stock solution rather than from solid) in data set [3] turned out to be 6.6 µM (≈ 2.76 µg/mL). Also, the “FaSSIF dissolved compound concentration” value in [4] was >100/ >100. Further, in [4], the “FeSSIF dissolved compound concentration” value is >100/ >100. For the same compound, the “finding in GLP 28-d IND-enabling study in rat” value in data set [5] is given as “potentially mutagenic metabolite(s)”. Also, the share remaining (usually the share of the starting amount still present when the sample was taken) at 0.5 h, 1 µM is 78% in [6], 76% in data set [7] and 84% in [12]. The Ames entry in data set [8] is given as “Positive”. In addition, the figures for the fraction unbound in data set [9], in data set [10] and in [11] were 0.004, 0.001 and 0.002, respectively. In the data set “MDR1-MDCK permeability”, the Papp A→B – broadly, the apparent permeability from the apical to the basolateral side of a cell layer – came to 37.2 ×10⁻⁶ cm/s. Also, in the data set on P-glycoprotein (MDR1), the efflux ratio (commonly the permeability from basolateral to apical divided by that in the opposite direction, in the common usage) came to 0.9.

Regarding `C[C@@H](C(=O)O)c1ccc(-c2ccccc2)c(F)c1` [R-flurbiprofen], the “in vitro GSM activity” value in the data set with γ-secretase is given as “weak”. Moreover, in [13], the “efficacy in phase 3 human trials” value was “did not show efficacy”.

`CNc1nc(Nc2ccc(-n3cnc(C)n3)c(OC)c2)nc2c1CC[C@H]2c1ccc(F)cc1` [BMS-932481]: in the data set with CSF Aβ42 and Aβ40 (2-wk MAD study), the “maximal lowering of CSF Aβ40 levels” value was 74% and the “maximal lowering of CSF Aβ42 levels” value is 77%. Besides, the “stage 3 elevations in alanine amino transferase” value in the data set with CSF Aβ42 and Aβ40 is recorded as “two of six subjects”.

For `Cc1cn(-c2ccc3n(c2=O)CCN([C@@H](C)[C@@H]2CC[C@H](c4cc(F)c(Cl)cc4C(F)(F)F)O2)C3=O)cn1` [PF-06648671], the “CSF Aβ42 levels lowered” value was 44% with CSF Aβ42 (100 mg), 59% in the data set with CSF Aβ42 (200 mg) and 65% in the data set with CSF Aβ42 (360 mg). For the same compound, the safety profile entry in the data set on CSF Aβ42 (up to 360 mg qd for 14 d) is “good safety profile”.

In the case of `COc1nc(-c2cc(C)c(N[C@@H](C)c3c(F)cc(F)cc3F)nn2)ccc1-n1cnc(C)c1` [Compound 3, (S)-6-(6-methoxy-5-(4-methyl-1H-imidazol-1-yl)pyridin-2-yl)-4-methyl-N-(1-(2,4,6-trifluorophenyl)ethyl)pyridazin-3-amine], the IC50 at CYP450 3A4 stood at 17 µM; at CYP450 3A4 (setting [14]), 19 µM; at CYP450 1A2 it was 3.6 µM; at CYP450 2C19, 13 µM; on hERG channel it was 3.1 µM; at CYP450 2D6 it was 20 µM. Moreover, on CYP450 2C9, the IC50 was found to be 1.3 µM. In data set [3], this compound gave a kinetic solubility of less than 1.3 µM. Besides, the “FaSSIF dissolved compound concentration” value in data set [4] is reported as 79. In addition, in [4], the “FeSSIF dissolved compound concentration” value is listed as 82. In addition, the share remaining at 0.5 h, 1 µM in data set [6], in data set [7] and in data set [12] was 100% each time. The Ames result in data set [8] is “Negative”. Further, at hERG channel, the “safety margin between Aβ42 IC50 and hERG IC20” value is recorded as more than 100 fold. Moreover, at hERG channel (human, HEK-293 cells expressing hERG), the IC20 (usually the point of the concentration-response curve where the effect stands at 20%) turned out to be 1 µM. The unbound share (fraction unbound) in data set [9], in data set [10] and in data set [11] was 0.003 each time. In the data set “MDR1-MDCK permeability”, this compound returned a Papp A→B of 30.2 ×10⁻⁶ cm/s. Moreover, the efflux ratio in the data set on P-glycoprotein (MDR1) stood at 1.1. For the same compound, the “CYP450 2C9 IC50 relative to Aβ42 IC50” value at CYP450 2C9 is recorded as “over 200 fold”.
